# Only some compounds are listed: those with a hit (about 0.74% of all), similar ones and a draw of the others.
# Diaph act CS – activates diaphorase or chemically reduces, flagging diaphorase assay artifacts; 190,000 compounds, 0.005% hits; Diaphorase/resazurin coupled assay, resorufin fluorescence, 16 min; stronger effect = higher value; 1 = vehicle wells, 0 = NADH-free wells; activation factor at 20 µM;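 active means diaphorase activity raised at least twofold by the compound at 20 µM; inactive means activation factor below 2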
#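 Assay system: bacterial diaphorase enzyme (C. kluyveri) / Input: enzyme 0.07 U/mL final / Medium: 50 mM HEPES pH 7.4 with 4.542 mM MgCl2, 0.005% Tween 20 / Doses: single compound dose of 20 µM, 1% DMSO final / Incubation: 16 min enzyme reaction, ambient temperature / Signal: fluorescence, excitation 544 nm and emission 590 nm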
# Diaphorase inh – diaphorase inhibition or chemical oxidation counter-screen; diaphorase resazurin-to-resorufin fluorescence, NADH, 16 min; bacterial (C. kluyveri) enzyme, not human; inhibition, % at 20 µM; 190,000 compounds, 0.69% hits; AID 1217;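 active means primary screen inhibition at 20 µM above a set limit, cut at about 50% in these data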;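 further: plate controls were DMSO with full reaction for no effect and wells lacking NADH for full effect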
#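 Assay system: diaphorase enzyme from Clostridium kluyveri; Input: enzyme working solution with 0.14 U/mL diaphorase; Timing: 16 min at room temperature; Technique: resorufin fluorescence, excitation 544 nm, emission 590 nm; Benchmarks: positive control minus NADH, DMSO neutral control.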
# Arbovirus anti – antivirals against arbovirus infection | arbovirus infection cell-based antiviral screen | inhibition, % at 10 µM | 200,000 compounds, 0.37% hits | AID 1251; in the data active means inhibition above about 30%
# HKDC1 inh – blocks human hexokinase HKDC1 activity. Q2TB90. recombinant HKDC1, G6PDH/diaphorase resazurin coupled fluorescence. inhibition, % at 20 µM. 340,000 compounds, 0.16% hits;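 active means inhibition above about 35% when tested at 20 µM, limit read from the data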;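 further: plate controls were DMSO wells with enzyme for no effect and DMSO wells lacking enzyme for full effect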
# Target sequence (Q2TB90 whole entry, looked up): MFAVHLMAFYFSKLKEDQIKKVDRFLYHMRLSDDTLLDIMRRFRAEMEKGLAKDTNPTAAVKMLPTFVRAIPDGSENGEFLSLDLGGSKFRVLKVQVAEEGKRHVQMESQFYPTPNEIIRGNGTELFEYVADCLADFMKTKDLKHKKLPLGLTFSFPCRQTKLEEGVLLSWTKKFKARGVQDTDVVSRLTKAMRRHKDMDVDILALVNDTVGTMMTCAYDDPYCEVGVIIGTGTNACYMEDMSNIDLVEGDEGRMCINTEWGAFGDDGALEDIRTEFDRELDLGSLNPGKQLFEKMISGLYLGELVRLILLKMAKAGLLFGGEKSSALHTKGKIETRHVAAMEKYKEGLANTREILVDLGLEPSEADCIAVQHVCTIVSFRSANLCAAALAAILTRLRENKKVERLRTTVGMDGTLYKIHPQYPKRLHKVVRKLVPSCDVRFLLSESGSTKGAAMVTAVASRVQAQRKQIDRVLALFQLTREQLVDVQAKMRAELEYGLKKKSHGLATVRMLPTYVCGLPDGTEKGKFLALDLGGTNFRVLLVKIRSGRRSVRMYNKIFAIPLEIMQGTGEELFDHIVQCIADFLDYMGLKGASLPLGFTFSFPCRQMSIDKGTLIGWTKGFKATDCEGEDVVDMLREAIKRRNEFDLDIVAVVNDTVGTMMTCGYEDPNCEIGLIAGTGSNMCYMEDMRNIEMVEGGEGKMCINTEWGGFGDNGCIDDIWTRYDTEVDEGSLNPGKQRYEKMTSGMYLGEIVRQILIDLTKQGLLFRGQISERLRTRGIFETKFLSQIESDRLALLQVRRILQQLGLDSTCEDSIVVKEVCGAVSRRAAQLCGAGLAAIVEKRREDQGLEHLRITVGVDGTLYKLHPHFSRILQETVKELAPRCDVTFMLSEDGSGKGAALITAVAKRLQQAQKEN
#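 test system = in-house recombinant HK5 (HKDC1) enzyme | amount = HKDC1 at 5 µg/mL | control set = DMSO-enzyme wells negative, buffer-substituted wells positive | compound = one dose of 20 µM, 1% DMSO | schedule = reaction time 90 min, room temperature, protected from light | technique = resorufin fluorescence at 613 nm | reagent = glucose with 1 mM ATP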
# G6PDH counter – counter-screen for G6PDH assay hits: L. mesenteroides G6PDH inhibition; Purified L. mesenteroides G6PDH, diaphorase/resazurin coupled fluorescence, 45 min; inhibition, % at 5 µM; 200,000 compounds, 0.12% hits; in the data active means inhibition above about 50%
# The depositor's hits bear a star; · = no result given.
SMILES,Diaph act CS,Diaphorase inh,Arbovirus anti,HKDC1 inh,G6PDH counter
Cc1ccc(C2=NC(=O)/C(=C/c3cc(O)c(O)c(Br)c3)S2)cc1,0.2,81*,-21,27,4
CCOC(=O)c1c(C)oc2c1c(C=NC1CCS(=O)(=O)C1)c(O)c1ccccc12 (stereo not drawn),0.2,76*,-9,4,34
COc1c(O)c(=O)n2c3ccccc3c3ccnc1c32,·,·,·,4,·
O=C(Nc1cc(NC(=O)c2ccccc2F)ccc1Cl)c1ccccc1,·,·,·,1,·
S=c1nc(SCc2ccccc2)[nH]c2ccccc12,0.1,87*,5,-8,5
CCO[C@@H]1OC(C(=O)N2CCN(Cc3ccc4c(c3)OCO4)CC2)=C[C@H](c2csc3ccccc23)[C@H]1CCCO,0.7,27,-20,3,14
COCCn1c(C)cc(C(=O)CSc2cc(C)c3ccccc3n2)c1C,0.9,10,31*,3,-30
Cc1cc(C(=O)NC(C)Cc2ccccc2)cc(C)c1[N+](=O)[O-] (stereo not drawn),0.3,69*,-2,5,3
OCCCNC(=S)Nc1ccc2nc(-c3ccccn3)c(-c3ccccn3)nc2c1,0.3,68*,8,9,52*
CCOc1cc(CNc2ccc(O)cc2)ccc1OCc1ccc(Cl)cc1Cl,0.3,66*,-9,19,-38
COc1ccc(-c2csc(NC(=S)NC(=O)c3cccs3)n2)cc1OC,0.4,59*,-13,1,-28
CC(C)CC(C(=O)Nc1oc(-c2ccco2)c(-c2ccco2)c1C#N)N1C(=O)c2ccccc2C1=O (stereo not drawn),0.4,56*,-5,8,22
COc1ccc(CCNC(=O)c2ccc3nc(-c4ccco4)c(-c4ccco4)nc3c2)cc1OC,0.3,66*,-3,27,16
CN(c1ccccc1)c1ccc(/C=C(/CCC(=O)O)c2nc3ccccc3s2)cc1[N+](=O)[O-],·,·,·,16,·
C=CCn1c(CNC(=O)c2cccs2)nnc1SCc1ccc(Cl)cc1Cl,0.9,11,63*,0,-1
CCOC(=O)CC(=O)CSc1nc2c(sc(=S)n2-c2ccc(OCC)cc2)c(=O)[nH]1,0.4,60*,60*,15,-4
COc1cc(O)c(C(CCN2CCOCC2)c2cc(OC)c(OC)c(OC)c2)c(OC)c1 (stereo not drawn),·,·,·,-2,·
O=[N+]([O-])c1cc([N+](=O)[O-])c2cccnc2c1Oc1ccccc1O,0.4,60*,-6,1,-10
CCCCCCn1ccc(=N)cc1,0.8,17,-4,-4,14
Oc1ccc(Br)cc1C=Nc1ccc2c3c(cccc13)CC2,0.3,67*,-6,7,41
CCNC(=S)N/N=C1\C(=O)c2cccc3cccc1c23,1,3,1,-3,-1
O=C(O)c1cc(=S)nc[nH]1,·,·,·,-3,·
CC(=O)n1cc([C@@H]2C=C(C(=O)N3CCOCC3)O[C@H](OCCCCO)C2)c2ccccc21,1.1,-9,0,-5,12
O=C1OC(Nc2ccc3ncccc3c2)c2ccccc21 (stereo not drawn),0.4,56*,4,3,28
CCOc1ccc(CNc2ccc3c(c2)nc(C)n3C)cc1,0.8,17,44*,6,-5
SMILES,Diaph act CS,Diaphorase inh,Arbovirus anti,HKDC1 inh,G6PDH counter
COc1ccc(N2C(=O)CS/C2=N\C(=S)Nc2ccccc2)cc1,·,·,·,-3,·
O=C(Nc1cccn(Cc2c(Cl)cccc2Cl)c1=O)c1c(Cl)cccc1Cl,0.7,32,-8,1,3
COC(=O)C1=C(\O)CCCC/C=C\1C(=O)O,·,·,·,-2,·
O=[N+]([O-])c1ccc(O)c2ncccc12,0.7,30,-36,15,66*
CCN(CC)CC(=O)N1c2ccccc2CCc2ccc(NC(=O)c3cc(OC)c(OC)c(OC)c3)cc21,·,·,·,2,·
S=C(Nc1cccnc1)Nc1cccc2cnccc12,0.4,62*,6,9,41
Cc1nn(CCC(=O)NNC(=S)Nc2ccc([N+](=O)[O-])cc2)c(C)c1[N+](=O)[O-],0.1,86*,22,-4,2
N=C1S/C(=C\c2ccc(-c3ccccc3C(=O)O)o2)C(=O)N1c1ccc2c(c1)OCO2,0.3,67*,9,18,2
COc1cc(F)ccc1CN1CCC(n2nccc2NC(=O)C2CCOC2)CC1 (stereo not drawn),·,·,·,-3,·
CC(=O)N1CCC2(CC1)C/C(=N\NC(=S)Nc1ccc(C)cc1)c1cc(O)ccc1O2,0.5,54*,11,5,1
Cc1cccc2sc(NNC(=O)c3cc(=O)c4ccccc4o3)nc12,0.5,49,3,-23,9
Cc1c(N=c2scc(-c3ccccc3)n2C)c(=O)n(-c2ccccc2)n1C,0.9,6,4,1,4
Cc1ccc(-n2c(=S)[nH]c3c(oc4ccccc43)c2=O)cc1,0.3,66*,6,11,14
COC(=O)C1CN(C(=O)COc2cc(C)cc(C)c2)c2ccccc2O1 (stereo not drawn),·,·,·,0,·
O=C1[C@@H]2[C@@H](CN3CN(c4ccccc4)N=C(c4ccccc4)[C@@]23c2ccccc2)C(=O)N1c1ccccc1,·,·,·,-4,·
Cn1nc(C(=O)OCC(=O)NC2CCS(=O)(=O)C2)c2ccccc2c1=O (stereo not drawn),1.1,-11,0,2,0
CSC(=S)N/N=C/c1ccccc1,0.3,73*,-7,-7,3
O=C(O)c1ccc(CSc2nnnn2-c2ccc(F)cc2)cc1,·,·,·,2,·
N=c1c(C(=O)NCc2ccccc2)cc2c(=O)n3ccccc3nc2n1Cc1ccco1,0.3,68*,-4,6,-1
COc1cccc(CN2CCN(Cc3cc(OC)c(OC)cc3[N+](=O)[O-])CC2)c1,0.5,50*,14,12,15
O=C(NCc1ccccc1)NC1(C(=O)N2CCN(c3ccccc3)CC2)CCCCC1,0.7,26,-5,-2,10
Cc1cc(C)c2c(=O)[nH]c(SCC(=O)Nc3ccccc3)nc2n1,0.8,17,-3,0,0
COc1ccc(NC(=O)Cn2cccc2)c(OC)c1,0.3,74*,2,-10,3
Cc1ccc(S(=O)(=O)N(C(=O)c2ccncc2)c2ccc(OC(=O)c3ccncc3)c3ccccc23)c(C)c1,0.7,33,-33,38*,3
O=C(O)c1ccccc1NSc1ccccc1[N+](=O)[O-],1.1,-5,16,-1,-3
SMILES,Diaph act CS,Diaphorase inh,Arbovirus anti,HKDC1 inh,G6PDH counter
COc1c(Cl)cc(C(=O)NN)cc1Cl,1.2,-15,-6,-7,0
N#CC1(NC(=O)COC(=O)c2ccccc2[N+](=O)[O-])CCCCC1,·,·,·,-3,·
CCc1ccccc1N1CSC2=C(C#N)C(c3cc(OC)c(OC)cc3OC)CC(=O)N2C1 (stereo not drawn),0.5,50*,-1,10,43
COc1ccc(-c2csc(NC(=O)C3=NN(c4ccccc4)C(=O)CC3)n2)cc1,0.9,8,31*,-9,5
CCc1ccc2c(c1)c(N=NC1=NC(=O)CS1)c(O)n2CC,0.2,79*,9,14,7
c1ccc(-c2nnc(N3CCCC3)nc2-c2ccccc2)cc1,·,·,·,1,·
